Sampled rows, rich in hits. Any-hit rate of the full collection: about 1.4%.
GSH bead fluor – GSH bead compound fluorescence profile | GSH beads flow cytometry, compound fluorescence 488/530 nm; stronger effect = higher value | fluorescence (KMESF) at 10 µM | 190,000 tested, 0.25% active | AID 1776; in the data active = fluorescence above about 89;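 also: glutathione beads carrying GST-tagged Bcl family fusion proteins plus one bare bead set; values are compound well signal with DMSO vehicle wells as background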
PMI act hi M6P – PMI (human) activation, high substrate; P34949; coupled PMI enzyme assay, resazurin fluorescence, 20 min; stronger effect = higher value; 1 = untreated enzyme, 0 = substrate-free blank; activation factor at 20 µM; 190,000 tested, 0.34% active;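 active = activation factor of 2 or more at 20 µM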
Target sequence (P34949 whole entry, looked up): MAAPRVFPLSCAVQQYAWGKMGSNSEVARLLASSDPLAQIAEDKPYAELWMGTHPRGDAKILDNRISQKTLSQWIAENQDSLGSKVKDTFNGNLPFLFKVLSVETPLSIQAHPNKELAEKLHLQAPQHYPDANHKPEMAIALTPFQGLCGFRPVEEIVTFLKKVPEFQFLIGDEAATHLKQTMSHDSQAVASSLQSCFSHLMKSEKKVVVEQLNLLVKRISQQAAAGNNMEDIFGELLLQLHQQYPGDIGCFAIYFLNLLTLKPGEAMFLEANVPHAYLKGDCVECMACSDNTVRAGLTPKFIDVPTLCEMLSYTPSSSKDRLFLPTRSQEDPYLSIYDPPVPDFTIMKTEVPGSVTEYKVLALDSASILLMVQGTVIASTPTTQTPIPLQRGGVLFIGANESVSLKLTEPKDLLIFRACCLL
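Material: human phosphomannose isomerase with PGI, G6PDH, diaphorase coupling enzymes; amount: PMI at 15 ng/mL final; also added: Mannose-6-phosphate 1.0 mM (near-saturating) plus 0.22 mM NADP+; incubation: enzyme reaction with compound 20 min at room temperature; signal: resorufin fluorescence (Ex 544/Em 590 nm) from resazurin via diaphorase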
p47phox inh – p47phox (human) inhibition; 220,000 tested, 0.53% active; inhibition, % at 24.7 µM; P14598; AID 1274; p47phox/p22phox peptide binding, fluorescence polarization, 2 h;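 active = inhibition above about 30%, limit read from the data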;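 also: 0% = p47phox with labelled peptide and 100% = labelled peptide alone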
Diaphorase act – diaphorase activation or chemical reduction counter-screen. Diaphorase/resazurin coupled assay, resorufin fluorescence, 16 min; stronger effect = higher value; 1 = vehicle wells, 0 = NADH-free wells. activation factor at 20 µM. 190,000 tested, 0.005% active. AID 1229;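 active = diaphorase activity raised at least twofold by the compound at 20 µM; inactive = activation factor below 2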
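test system = bacterial diaphorase enzyme (C. kluyveri) | quantity = enzyme 0.07 U/mL final | reagent = NADH substrate 0.114 mM plus resazurin dye 0.1 mM, final | incubation = 16 min enzyme reaction, ambient temperature | buffer or medium = HEPES pH 7.4 buffer with MgCl2 and Tween 20 | signal = fluorescence of resorufin, 544 nm excitation, 590 nm emission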
Avidin bead fluor – compound fluoresces at 488/530 nm on avidin beads. compound fluorescence 488/530 nm, flow cytometry; stronger effect = higher value. 220,000 tested, 0.38% active. AID 1775. fluorescence (KMESF) at 10 µM; in the data active = fluorescence above about 47
PMI act – phosphomannose isomerase (human) activation; purified human PMI, coupled resazurin fluorescence, 20 min; stronger effect = higher value; 1 = vehicle control, 0 substrate-free wells; AID 1214; activation factor at 20 µM; 190,000 tested, 0.005% active; P34949;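 active = activation factor of 2 or more at 20 µM, relative to plate controls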
* hit, by the source's call; . = no result given.

SMILES	GSH bead fluor	PMI act hi M6P	p47phox inh	Diaphorase act	Avidin bead fluor	PMI act
CCC1CCCCN1C(=O)CCc1nnc(Cc2c[nH]c3ccccc23)o1 (centres undefined)	14	1.1	-1.4	1	11	1
Cc1cc(O)c(/C=N/Nc2ccc(Cl)cc2)c(=O)o1	17	2.1*	-26.7	0.9	9	1.3
Cc1ccc(-c2nc3cccnc3o2)cc1NC(=O)COc1ccc(Cl)cc1C	6	0.9	56.7*	1	8	0.8
O=S(=O)(c1ccc(OCC(O)CN2CCN(c3ccc(F)cc3)CC2)cc1)N1CCOCC1 (centres undefined)	20	1	-9.7	0.9	7	1
CCCCCCc1cc2cc(-c3nnc(-c4cc(OC)c(OC)c(OC)c4)o3)c(=O)oc2cc1O	113*	1	-61.9	1	7	1
NC(=O)Cn1nc(C(F)(F)F)c2c1CCCC2	12	1	-15.1	0.8	9	0.9
COc1ccc(C(=O)Nc2ccc(OC)c(OC)c2)cc1	37	0.9	-8.9	0.8	14	0.9
O=C(COC(=O)Cn1cnc2ccccc21)NCCc1ccc(Cl)cc1	16	1	-14.0	1	39	1
Cc1ccc(NC(=S)N(CCCN2CCCC2)Cc2cccn2Cc2ccc(Cl)cc2)cc1C	15	0.9	4.8	1.2	12	0.9
O=C(O)C1CSC(c2ccccc2Cl)N1C(=O)c1ccc(Cl)cc1 (centres undefined)	11	0.9	86.6*	0.8	4	0.9
Cc1cc(C)n2ncc(C(=O)Nc3ccc4c(c3)OCO4)c2n1	10	0.9	-10.2	0.9	13	0.9
Cn1cccc1CC(=O)NNC(=O)Nc1ccc(F)cc1	11	1.1	-9.3	1	6	1
COc1ccccc1NC(=O)NCCCl	12	1.3	13.1	0.9	92*	1.2
Cc1cc(O)c(/C=N/Nc2cccc(Cl)c2)c(=O)o1	26	2.5*	-19.1	0.9	7	1.5
O=C(Nc1ccccc1Cl)c1ccccc1Cl	11	0.9	-7.7	0.9	20	0.9
O=C(CCCOc1ccc(Cl)cc1Cl)N1CCCc2ccccc21	250*	0.9	-6.8	0.8	4	0.9
COc1ccccc1NC(=O)CSc1ccc2nnc(-c3ccc(C)cc3)n2n1	19	1	35.1*	0.7	7	1
N#C/C(C(=O)c1ccccc1)=C1/CCCN1	31	1	0.5	1.1	48*	1
CN1CCN(C(=O)c2cnn(-c3ccccc3)c2NC(=O)c2ccccc2F)CC1	15	1.1	-7.2	1.1	11	1
Cc1ccc(C)n1-n1c(C)nc2scc(-c3ccccc3)c2c1=O	17	0.9	-9.6	0.9	86*	0.9
O=C(Cc1ccc(Cl)cc1)NNC(=O)Nc1cccc2ccccc12	8	0.8	59.8*	0.9	34	0.8
Cc1ccc(-c2nc(C=Nc3cccc(C)c3)c(O)o2)cc1	15	1	.	1	6	1
O=C(Nc1ccccc1C(=O)O)c1ccc(NC(=O)c2ccc(Br)o2)cc1	30	1	90.4*	0.7	14	1
O=C(COc1ccc(Cl)cc1Cl)OCC(=O)N1CCCc2ccccc21	10	0.9	-13.7	0.8	8	0.8
O=S(=O)(NC1=NCCCCC1)c1ccc2ccccc2c1	6	1	1.6	0.9	3	1
SMILES	GSH bead fluor	PMI act hi M6P	p47phox inh	Diaphorase act	Avidin bead fluor	PMI act
Cc1cccc(NC(=O)C(=O)C2C(=O)Nc3ccccc32)c1 (centres undefined)	.	.	-8.0	.	12	.
Oc1cccc2ccc[n+](CC(O)Cn3c4ccccc4c4ccccc43)c12 (centres undefined)	6	0.6	38.0*	1.1	13	0.9
CSc1cnn(Cc2ccccc2)c(=O)c1SCc1ccccc1	5	2.5*	1.2	0.8	2	1.6
Cc1c(C(=O)OCC(=O)N2c3ccccc3CC2C)oc2ccccc12 (centres undefined)	11	1	-10.3	0.8	95*	1
Cc1ccccc1C(C(=O)NCc1ccco1)N(CC1CCCO1)C(=O)Cn1nnc2ccccc21 (centres undefined)	47	1.1	4.5	1.3	21	1.1
CCOc1ccccc1NC(=O)C(Sc1ccccc1)c1ccccc1 (centres undefined)	20	0.8	52.8*	0.8	11	0.8
Cc1ccc(C(C(=O)NC(C)(C)C)N(Cc2ccccc2)C(=O)c2snc(C(N)=O)c2N)o1 (centres undefined)	10	1	1.8	1	128*	1.1
O=C1NC(=Nc2ccccc2)CS1	.	.	-5.2	.	7	.
COc1ccc(/C=N/NC(=O)COc2cccc3ccccc23)c(C(=O)O)c1OC	19	0.8	3.8	0.9	7	1
O=C(OCC(=O)N1CCN(C(=O)c2ccco2)CC1)C1=COCCO1	31	1	-9.7	0.8	82*	1
CCN1/C(=C2\OC(=S)N(C)C2=O)C=Cc2ccccc21	21	1.1	-83.6	1.2	9	1.2
O=C(c1c[nH]c(C(=O)C(Cl)(Cl)Cl)c1)c1ccc(F)cc1Cl	18	1	-4.8	0.4	9	1
O=C(NCc1ccccc1)C(=O)NCC(c1ccco1)N1CCN(c2ccccc2F)CC1 (centres undefined)	10	0.9	59.1*	0.8	8	0.9
Cc1ccccc1CCN(C(=O)Cn1nnc2ccccc21)C(C(=O)NCC1CCCO1)c1nc2ccccc2n1C (centres undefined)	10	1	45.1*	0.9	10	0.9
CCNC(=S)N(Cc1cccs1)Cc1cc2cc(OCC)ccc2[nH]c1=O	239*	1	-16.9	0.8	41	0.9
CCC(=O)Nc1cccc(C2=NOC3(C2)C[C@H](C(N)=O)N(C(=O)Cc2ccc([N+](=O)[O-])cc2)C3)c1 (some centres undefined)	.	.	-3.8	.	10	.
O=C(C1CCN(S(=O)(=O)c2ccc(F)cc2)CC1)N1CCOCC1	4	1.1	-7.8	1.1	110*	1.1
CC(=O)N1CCC2(CC1)C(C#N)=C(N)OC1=C2C(=O)CC(C)(C)C1	12	1.1	-9.0	1.1	51*	1
COc1cc(NC(=S)NC(=O)c2cc(C)cc(C)c2)ccc1NC(=O)c1cccs1	104*	0.9	-14.1	0.8	7	0.9
c1cc2ccc3ccc(CN4CCOCC4)c4ccc(c1)c2c34	12	1	-5.2	0.9	9	1
COc1ccc(C(CNc2ccc(S(=O)(=O)N3CCCC3)cc2[N+](=O)[O-])N2CCCC2)cc1 (centres undefined)	9	0.9	-12.0	0.9	8	0.9

Compound activity: PubChem BioAssay, several laboratories
